Fold change (FC) and inhibition data for three molecules are collected here from ChEMBL document CHEMBL5653631, “A Potent and Selective ULK1 Inhibitor Suppresses Autophagy and Sensitizes Cancer Cells to Nutrient Stress” (iScience, 2018).

Usually inhibition stands for how much of the control response was suppressed.

Assay [1] addresses High affinity nerve growth factor receptor (Homo sapiens) (UniProt P04629). Nature of the assay: Inhibition of human recombinant TRKA at 40 nM related to control ULK1.
The target of assay [2] is T1, Tyrosine-protein kinase ZAP-70 (Homo sapiens) (UniProt P43403).
T1 sequence (whole entry): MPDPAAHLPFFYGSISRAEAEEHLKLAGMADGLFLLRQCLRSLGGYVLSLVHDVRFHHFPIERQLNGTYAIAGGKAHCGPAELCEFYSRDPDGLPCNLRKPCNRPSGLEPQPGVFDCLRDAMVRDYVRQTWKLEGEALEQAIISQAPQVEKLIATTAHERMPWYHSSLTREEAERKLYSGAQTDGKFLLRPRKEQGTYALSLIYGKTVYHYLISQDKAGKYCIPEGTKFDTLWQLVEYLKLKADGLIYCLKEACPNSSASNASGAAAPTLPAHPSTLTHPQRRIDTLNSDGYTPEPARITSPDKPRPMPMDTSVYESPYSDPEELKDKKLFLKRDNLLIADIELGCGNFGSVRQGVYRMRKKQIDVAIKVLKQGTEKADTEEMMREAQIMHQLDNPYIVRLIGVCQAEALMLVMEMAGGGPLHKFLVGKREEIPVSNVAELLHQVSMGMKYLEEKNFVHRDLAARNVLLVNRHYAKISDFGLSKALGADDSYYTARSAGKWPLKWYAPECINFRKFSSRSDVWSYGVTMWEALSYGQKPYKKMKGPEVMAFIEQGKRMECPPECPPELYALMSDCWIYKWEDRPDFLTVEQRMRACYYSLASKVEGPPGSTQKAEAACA
Nature of the assay: Inhibition of human recombinant ZAP70 at 40 nM in presence of ATP by radiometric assay relative to control.

Assay [3] addresses Casein kinase I isoform gamma-3 (Homo sapiens) (UniProt Q9Y6M4). Nature of the assay: Inhibition of human recombinant CK1g3 at 40 nM related to control ULK1.
In assay [4] the target is Calcium/calmodulin-dependent protein kinase type II subunit beta (Homo sapiens) (UniProt Q13554). Nature of the assay: Inhibition of human recombinant CaMK2b at 40 nM related to control ULK1.
Assay [5] has as its target Death-associated protein kinase 2 (Homo sapiens) (UniProt Q9UIK4). Nature of the assay: Inhibition of human recombinant DAPK2 at 40 nM in presence of ATP by radiometric assay relative to control.
Assay [6] has as its target T2, Serine/threonine-protein kinase A-Raf (Homo sapiens) (UniProt P10398).
T2 sequence (whole entry): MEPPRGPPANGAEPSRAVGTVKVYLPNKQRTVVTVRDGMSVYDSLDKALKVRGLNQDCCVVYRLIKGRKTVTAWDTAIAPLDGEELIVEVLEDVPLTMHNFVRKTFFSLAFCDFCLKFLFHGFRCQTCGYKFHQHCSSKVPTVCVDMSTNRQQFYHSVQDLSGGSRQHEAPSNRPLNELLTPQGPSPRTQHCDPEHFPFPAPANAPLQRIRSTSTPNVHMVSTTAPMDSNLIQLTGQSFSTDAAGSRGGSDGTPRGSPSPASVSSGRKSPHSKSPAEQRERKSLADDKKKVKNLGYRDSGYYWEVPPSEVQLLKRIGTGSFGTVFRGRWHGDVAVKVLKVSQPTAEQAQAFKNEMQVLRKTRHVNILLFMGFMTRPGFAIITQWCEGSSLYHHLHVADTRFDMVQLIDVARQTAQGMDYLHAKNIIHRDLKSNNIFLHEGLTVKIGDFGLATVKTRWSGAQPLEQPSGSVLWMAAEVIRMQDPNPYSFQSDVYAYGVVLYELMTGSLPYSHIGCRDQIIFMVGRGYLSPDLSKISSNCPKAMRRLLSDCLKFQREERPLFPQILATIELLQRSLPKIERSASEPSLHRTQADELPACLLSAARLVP
Nature of the assay: Inhibition of human recombinant ARAF at 500 nM related to control ULK1. In outline: (§1)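 Panel of 327 recombinant human kinases, each assayed in vitro by radiometric activity assay in duplicate at a single inhibitor concentration per compound, chosen with reference to its ULK1 inhibition. Activity remaining was expressed as percent of vehicle control, and percent inhibition was calculated as 100 minus percent activity remaining.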

Assay [7] has as its target Serine/threonine-protein kinase PAK 2 (Homo sapiens) (UniProt Q13177). Nature of the assay: Inhibition of human recombinant PAK2 at 500 nM in presence of ATP by radiometric assay relative to control.
Assay [8] concerns the target RAC-alpha serine/threonine-protein kinase (Homo sapiens) (UniProt P31749). Nature of the assay: Inhibition of human recombinant AKT1 at 500 nM related to control ULK1.
Assay [9] concerns the target Mitogen-activated protein kinase 8 (Homo sapiens) (UniProt P45983). Nature of the assay: Inhibition of human recombinant JNK1 at 500 nM related to control ULK1.
Assay [10] has as its target Cyclin-dependent kinase 18 (Homo sapiens) (UniProt Q07002). Nature of the assay: Inhibition of human recombinant PCTAIRE3 at 500 nM related to control ULK1.
Assay [11] deals with T3, NUAK family SNF1-like kinase 2 (Homo sapiens) (UniProt Q9H093).
T3 sequence (whole entry): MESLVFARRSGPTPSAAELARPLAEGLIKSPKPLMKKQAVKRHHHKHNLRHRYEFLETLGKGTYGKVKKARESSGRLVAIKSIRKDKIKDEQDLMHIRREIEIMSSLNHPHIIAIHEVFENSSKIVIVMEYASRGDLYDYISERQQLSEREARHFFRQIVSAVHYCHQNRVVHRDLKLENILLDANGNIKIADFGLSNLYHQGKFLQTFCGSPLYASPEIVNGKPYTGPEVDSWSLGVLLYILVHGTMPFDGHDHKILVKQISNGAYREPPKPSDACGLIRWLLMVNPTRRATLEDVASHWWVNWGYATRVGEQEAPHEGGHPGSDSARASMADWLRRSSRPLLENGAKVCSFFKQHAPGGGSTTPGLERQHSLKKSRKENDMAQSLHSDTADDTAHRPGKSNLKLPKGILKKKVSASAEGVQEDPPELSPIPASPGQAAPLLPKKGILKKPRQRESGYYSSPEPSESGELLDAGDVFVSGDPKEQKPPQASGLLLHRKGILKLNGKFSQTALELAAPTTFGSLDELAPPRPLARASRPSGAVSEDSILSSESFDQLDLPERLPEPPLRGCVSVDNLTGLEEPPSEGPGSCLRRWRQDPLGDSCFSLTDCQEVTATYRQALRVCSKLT
Nature of the assay: Inhibition of human recombinant NuaK2 at 15 nM in presence of ATP by radiometric assay relative to control.

Assay [12] concerns the target Platelet-derived growth factor receptor alpha (Homo sapiens) (UniProt P16234). Nature of the assay: Inhibition of human recombinant PDGFRa at 15 nM in presence of ATP by radiometric assay relative to control.
Assay [13] deals with Transient receptor potential cation channel subfamily M member 7 (Homo sapiens) (UniProt Q96QT4). Nature of the assay: Inhibition of human recombinant ChaK1 at 15 nM related to control ULK1.
Sequence of Transient receptor potential cation channel subfamily M member 7 (Homo sapiens) (Q96QT4 whole entry): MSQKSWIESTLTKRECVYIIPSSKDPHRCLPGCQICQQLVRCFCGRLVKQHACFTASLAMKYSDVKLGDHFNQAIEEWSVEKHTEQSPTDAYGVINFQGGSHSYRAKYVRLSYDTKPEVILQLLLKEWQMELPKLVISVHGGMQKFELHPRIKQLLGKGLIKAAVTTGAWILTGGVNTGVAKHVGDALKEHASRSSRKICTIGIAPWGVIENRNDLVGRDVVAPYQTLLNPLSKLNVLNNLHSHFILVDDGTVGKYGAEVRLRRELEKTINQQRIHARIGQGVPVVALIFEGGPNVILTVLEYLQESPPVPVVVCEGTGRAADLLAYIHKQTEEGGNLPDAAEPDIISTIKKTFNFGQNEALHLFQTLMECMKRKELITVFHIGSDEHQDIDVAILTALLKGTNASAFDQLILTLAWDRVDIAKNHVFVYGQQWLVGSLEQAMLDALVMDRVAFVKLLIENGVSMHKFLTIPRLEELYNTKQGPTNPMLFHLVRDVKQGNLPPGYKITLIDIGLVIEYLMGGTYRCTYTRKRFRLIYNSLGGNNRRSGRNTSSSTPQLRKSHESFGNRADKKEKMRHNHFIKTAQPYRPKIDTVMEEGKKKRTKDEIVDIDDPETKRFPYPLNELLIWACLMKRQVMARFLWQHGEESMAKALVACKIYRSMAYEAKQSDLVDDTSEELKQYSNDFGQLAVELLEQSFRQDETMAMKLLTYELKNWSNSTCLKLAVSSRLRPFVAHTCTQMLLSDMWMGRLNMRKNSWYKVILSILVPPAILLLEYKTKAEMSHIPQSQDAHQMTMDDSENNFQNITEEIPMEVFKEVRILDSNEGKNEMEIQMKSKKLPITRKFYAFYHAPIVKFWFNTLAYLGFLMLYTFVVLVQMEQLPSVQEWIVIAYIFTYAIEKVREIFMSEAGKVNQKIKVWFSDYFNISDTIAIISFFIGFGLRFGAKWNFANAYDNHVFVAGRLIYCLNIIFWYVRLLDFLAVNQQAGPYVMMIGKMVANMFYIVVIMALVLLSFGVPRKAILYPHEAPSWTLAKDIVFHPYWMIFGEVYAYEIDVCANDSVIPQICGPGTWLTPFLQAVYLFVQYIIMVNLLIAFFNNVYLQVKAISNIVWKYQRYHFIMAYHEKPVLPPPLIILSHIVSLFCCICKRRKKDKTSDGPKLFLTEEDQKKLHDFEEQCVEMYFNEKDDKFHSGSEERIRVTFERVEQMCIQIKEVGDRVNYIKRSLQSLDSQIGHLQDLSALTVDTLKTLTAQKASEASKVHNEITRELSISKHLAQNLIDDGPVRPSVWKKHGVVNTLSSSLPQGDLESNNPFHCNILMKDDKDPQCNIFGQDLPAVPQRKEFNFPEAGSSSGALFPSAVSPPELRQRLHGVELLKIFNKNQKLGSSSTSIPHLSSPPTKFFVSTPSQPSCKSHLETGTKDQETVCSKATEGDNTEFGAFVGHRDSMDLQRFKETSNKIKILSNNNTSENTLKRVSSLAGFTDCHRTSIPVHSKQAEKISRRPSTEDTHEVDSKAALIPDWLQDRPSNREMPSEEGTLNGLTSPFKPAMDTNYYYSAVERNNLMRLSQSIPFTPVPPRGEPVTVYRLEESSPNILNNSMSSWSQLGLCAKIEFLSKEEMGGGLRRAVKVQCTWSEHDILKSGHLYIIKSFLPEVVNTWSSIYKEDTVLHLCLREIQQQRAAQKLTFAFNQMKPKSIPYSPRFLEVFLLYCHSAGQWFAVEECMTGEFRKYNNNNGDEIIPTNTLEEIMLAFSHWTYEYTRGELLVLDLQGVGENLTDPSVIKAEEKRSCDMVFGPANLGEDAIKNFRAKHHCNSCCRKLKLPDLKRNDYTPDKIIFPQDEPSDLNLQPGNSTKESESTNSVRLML
The target of assay [14] is T2, Serine/threonine-protein kinase A-Raf (Homo sapiens). Nature of the assay: Inhibition of human recombinant ARAF at 15 nM in presence of ATP by radiometric assay relative to control. An outline of the steps: as §1

Sequence of Platelet-derived growth factor receptor alpha (Homo sapiens) (P16234 whole entry): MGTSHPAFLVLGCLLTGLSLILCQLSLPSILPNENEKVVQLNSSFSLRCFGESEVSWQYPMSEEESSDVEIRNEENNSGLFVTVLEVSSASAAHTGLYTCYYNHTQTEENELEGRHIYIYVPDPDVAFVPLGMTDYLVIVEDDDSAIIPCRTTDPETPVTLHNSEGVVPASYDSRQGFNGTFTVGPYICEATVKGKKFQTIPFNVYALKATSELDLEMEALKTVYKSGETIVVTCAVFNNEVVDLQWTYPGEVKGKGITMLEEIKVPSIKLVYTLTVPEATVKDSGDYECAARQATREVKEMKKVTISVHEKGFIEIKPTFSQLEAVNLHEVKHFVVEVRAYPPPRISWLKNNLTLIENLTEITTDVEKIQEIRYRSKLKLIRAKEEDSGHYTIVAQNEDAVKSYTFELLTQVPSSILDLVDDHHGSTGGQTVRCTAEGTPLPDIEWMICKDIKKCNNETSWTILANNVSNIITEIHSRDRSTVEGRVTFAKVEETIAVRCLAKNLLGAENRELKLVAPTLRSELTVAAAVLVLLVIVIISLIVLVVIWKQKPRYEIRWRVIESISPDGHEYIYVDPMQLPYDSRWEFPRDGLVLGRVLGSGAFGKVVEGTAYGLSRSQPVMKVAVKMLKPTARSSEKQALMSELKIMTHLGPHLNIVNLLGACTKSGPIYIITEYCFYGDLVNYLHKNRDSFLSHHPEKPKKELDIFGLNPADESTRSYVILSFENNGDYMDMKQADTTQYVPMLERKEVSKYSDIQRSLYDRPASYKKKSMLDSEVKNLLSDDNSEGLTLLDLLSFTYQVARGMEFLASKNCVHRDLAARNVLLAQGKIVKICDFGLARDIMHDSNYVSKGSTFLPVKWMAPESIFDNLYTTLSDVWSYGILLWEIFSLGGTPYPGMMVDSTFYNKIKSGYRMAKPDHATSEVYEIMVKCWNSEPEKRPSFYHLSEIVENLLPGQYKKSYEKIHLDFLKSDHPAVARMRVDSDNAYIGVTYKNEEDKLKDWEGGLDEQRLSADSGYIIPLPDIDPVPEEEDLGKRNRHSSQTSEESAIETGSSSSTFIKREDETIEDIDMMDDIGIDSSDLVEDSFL
Sequence of Mitogen-activated protein kinase 8 (Homo sapiens) (P45983 whole entry): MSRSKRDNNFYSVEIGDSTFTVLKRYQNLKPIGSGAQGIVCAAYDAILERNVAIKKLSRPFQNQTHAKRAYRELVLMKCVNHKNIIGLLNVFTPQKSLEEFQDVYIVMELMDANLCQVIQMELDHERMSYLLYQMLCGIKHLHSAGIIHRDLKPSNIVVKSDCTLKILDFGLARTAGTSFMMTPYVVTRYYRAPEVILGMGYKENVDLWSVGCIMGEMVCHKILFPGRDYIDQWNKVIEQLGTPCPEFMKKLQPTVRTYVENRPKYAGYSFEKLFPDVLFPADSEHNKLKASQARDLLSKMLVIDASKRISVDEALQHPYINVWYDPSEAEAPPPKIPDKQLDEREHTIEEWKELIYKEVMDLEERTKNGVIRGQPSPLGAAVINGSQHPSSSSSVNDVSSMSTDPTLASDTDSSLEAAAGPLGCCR
Sequence of Cyclin-dependent kinase 18 (Homo sapiens) (Q07002 whole entry): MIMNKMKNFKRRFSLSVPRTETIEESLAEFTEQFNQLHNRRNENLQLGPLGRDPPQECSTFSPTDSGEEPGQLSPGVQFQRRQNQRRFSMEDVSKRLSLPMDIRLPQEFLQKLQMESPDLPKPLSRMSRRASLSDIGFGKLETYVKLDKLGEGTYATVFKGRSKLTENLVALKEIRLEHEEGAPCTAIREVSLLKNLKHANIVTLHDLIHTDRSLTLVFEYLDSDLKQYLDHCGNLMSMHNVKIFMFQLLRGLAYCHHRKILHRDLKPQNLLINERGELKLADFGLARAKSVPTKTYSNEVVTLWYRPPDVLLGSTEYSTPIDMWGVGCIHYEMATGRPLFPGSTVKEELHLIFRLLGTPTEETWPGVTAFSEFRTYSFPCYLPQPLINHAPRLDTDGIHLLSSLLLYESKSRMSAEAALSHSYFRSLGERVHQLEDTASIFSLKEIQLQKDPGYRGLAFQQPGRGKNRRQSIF
Sequence of High affinity nerve growth factor receptor (Homo sapiens) (P04629 33-796 limits assumed): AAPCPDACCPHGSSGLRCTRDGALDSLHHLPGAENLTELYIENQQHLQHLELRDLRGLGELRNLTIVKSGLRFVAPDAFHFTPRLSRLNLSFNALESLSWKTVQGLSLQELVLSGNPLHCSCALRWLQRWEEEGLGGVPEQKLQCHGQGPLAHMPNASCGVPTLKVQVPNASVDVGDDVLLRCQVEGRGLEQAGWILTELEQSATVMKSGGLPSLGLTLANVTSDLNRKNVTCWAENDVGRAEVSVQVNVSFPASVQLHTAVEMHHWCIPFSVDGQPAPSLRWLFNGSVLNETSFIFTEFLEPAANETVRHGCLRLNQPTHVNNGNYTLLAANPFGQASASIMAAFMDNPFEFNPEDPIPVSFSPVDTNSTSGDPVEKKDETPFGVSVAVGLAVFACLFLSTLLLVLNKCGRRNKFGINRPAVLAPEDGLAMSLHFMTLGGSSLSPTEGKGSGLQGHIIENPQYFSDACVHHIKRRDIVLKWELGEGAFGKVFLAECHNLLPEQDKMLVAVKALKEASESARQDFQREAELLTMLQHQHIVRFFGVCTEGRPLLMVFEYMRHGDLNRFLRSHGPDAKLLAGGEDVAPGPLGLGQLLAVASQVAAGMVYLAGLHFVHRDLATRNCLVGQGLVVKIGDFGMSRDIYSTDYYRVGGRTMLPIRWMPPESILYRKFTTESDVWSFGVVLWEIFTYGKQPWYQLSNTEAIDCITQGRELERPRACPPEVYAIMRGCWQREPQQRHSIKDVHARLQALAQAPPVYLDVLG
Sequence of Death-associated protein kinase 2 (Homo sapiens) (Q9UIK4 whole entry, looked up): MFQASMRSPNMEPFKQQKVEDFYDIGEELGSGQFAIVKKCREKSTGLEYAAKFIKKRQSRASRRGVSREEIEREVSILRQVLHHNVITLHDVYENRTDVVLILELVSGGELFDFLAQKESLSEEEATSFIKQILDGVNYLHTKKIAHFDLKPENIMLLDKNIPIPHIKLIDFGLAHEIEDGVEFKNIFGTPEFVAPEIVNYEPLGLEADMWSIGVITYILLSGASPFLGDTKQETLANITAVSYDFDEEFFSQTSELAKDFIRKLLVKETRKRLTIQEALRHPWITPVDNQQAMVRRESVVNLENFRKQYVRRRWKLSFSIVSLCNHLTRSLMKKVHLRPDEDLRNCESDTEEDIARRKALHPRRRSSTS

On to `O=C(N[C@@H](C1CC1)C(F)(F)F)c1cc(-c2cnn3cc(-c4ccc(F)cc4)cnc23)cs1`, for which the fold change (FC) in [1] is 0; in assay [3], 0.05; in assay [4] it was 0. Also, the inhibition in assay [2] and in assay [5] was 0% each time.

Turning to `CNC(=O)c1ccccc1Oc1nc(Nc2cc(OC)c(OC)c(OC)c2)ncc1Br`, the fold change (FC) in assay [6] stood at 0; in [8], 0; in [9], 0.01; in assay [10], 0.27. Also, the inhibition in assay [7] is 14%.

On to `CC(C)[C@H](NC(=O)c1cc(-c2cnn3cc(-c4ccc(OCCN5CCCCC5)cc4)cnc23)cs1)C(F)(F)F`, for which the inhibition in [11] is 18%; in [12], 5%; in assay [14] it was 6%. Also, the fold change (FC) in assay [13] was 0.14.
